Measurements: ChEMBL document CHEMBL4699605, “Synthesis and biological evaluation of novel flexible nucleoside analogues that inhibit flavivirus replication in vitro” (Bioorg Med Chem, 2020)

What was measured:
dengue virus type 2 = test: Antiviral activity against DENV-2 infected in African green monkey Vero cells assessed as virus titer reduction incubated for 48 hrs by plaque assay; format: functional, organism-based
[1] = Inhibition of Dengue virus 2'-O methyltransferase incubated for 15 mins followed by [methyl-3-H]-AdoMet addition and measured after 30 mins by microbeta counter method
Method in brief: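 DENV-3 2′-O-MTase (0.5 µM) in 40 mM Tris-HCl pH 7.5 and 5 mM DTT with 1 µM capped RNA GpppAC5 and 10 µM AdoMet containing [3H]AdoMet, 30 °C for 30 min. Stopped by 20-fold dilution in ice-cold 100 µM AdoHcy. RNA captured on DEAE filter, washed, and transferred radioactivity counted. Inhibitor serially diluted, points in triplicate; IC50 from logistic dose-response fit with slope factor.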

[2] = Inhibition of Dengue virus N-7 methyltransferase incubated for 15 mins followed by [methyl-3-H]-AdoMet addition and measured after 15 mins by microbeta counter method

| Structure (SMILES) | EC50 (dengue virus type 2) [nM] | IC50 [1] [nM] | IC50 [2] [nM] |
| --- | --- | --- | --- |
| C#C[C@@]1(O)[C@H](O)[C@@H](CO)O[C@H]1n1ccc2c(N)ncnc21 | 640 |  |  |
| Nc1ncnc2c1ncn2[C@@H]1O[C@H](C[C@@H](N)CC[C@H](N)C(=O)O)[C@@H](O)[C@H]1O [SINEFUNGIN] |  | 41 | 30 |
